Data published in ChEMBL document CHEMBL1781896, “Prenylated derivatives of baicalein and 3,7-dihydroxyflavone: synthesis and study of their effects on tumor cell lines growth, cell cycle and apoptosis” (2011).
Calls of active or inactive are those of the source. The rule behind the calls is not given here.

Assays:
Type in all cases: functional
[1] = system: MCF7; experiment: Growth inhibition of human MCF7 cells after 48 hrs by sulforhodamine B assay; details: MCF7, 48 h
Method in brief: (§1)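 SRB assay in MCF-7, NCI-H460 (5.0 × 10⁴ cells/mL) and A375-C5 (7.5 × 10⁴ cells/mL) grown in RPMI-1640 with 5% FBS. Cells attached overnight, then were exposed 48 h to five serial dilutions (top 150 or 50 µM; DMSO ≤0.25%). Cells were TCA-fixed, SRB-stained and read at A492. GI₅₀ taken from dose-response curves. Mean ± SEM, ≥3 independent experiments in duplicate.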

[2] = Growth inhibition of human A375-C5 cells after 48 hrs by sulforhodamine B assay; details: A375-C5, 48 h; method in brief: as §1
[3] = system: NCI-H460; experiment: Growth inhibition of human NCI-H460 cells after 48 hrs by sulforhodamine B assay; details: NCI-H460, 48 h; method in brief: as §1
[4] = system: NCI-H460; experiment: Induction of apoptosis in human NCI-H460 cells assessed as apoptotic cells at 2.7 uM after 48 hrs using annexin-V FITC/PI staining by flow cytometry (reference value: 8.4 to 11.2%)
[5] = system: NCI-H460; experiment: Cell cycle arrest in human NCI-H460 cells assessed as decrease in cell accumulation in S phase at 2.7 uM after 48 hrs by propidium iodide staining-based flow cytometry
[6] = system: NCI-H460; experiment: Cell cycle arrest in human NCI-H460 cells assessed as decrease in cell accumulation in G2/M phase at 2.7 uM after 48 hrs by propidium iodide staining-based flow cytometry
[7] = system: NCI-H460; experiment: Cell cycle arrest in human NCI-H460 cells assessed as increase in cell accumulation in G1 phase at 2.7 uM after 48 hrs by propidium iodide staining-based flow cytometry
[8] = system: NCI-H460; experiment: Cell cycle arrest in human NCI-H460 cells assessed as decrease in cell accumulation in S phase at 12.6 uM after 48 hrs by propidium iodide staining-based flow cytometry
[9] = system: NCI-H460; experiment: Induction of apoptosis in human NCI-H460 cells assessed as apoptotic cells at 12.6 uM after 48 hrs using annexin-V FITC/PI staining by flow cytometry (reference value: 8.4 to 11.2%)
[10] = system: NCI-H460; experiment: Cell cycle arrest in human NCI-H460 cells assessed as decrease in cell accumulation in G2/M phase at 12.6 uM after 48 hrs by propidium iodide staining-based flow cytometry
[11] = system: NCI-H460; experiment: Cell cycle arrest in human NCI-H460 cells assessed as increase in cell accumulation in G1 phase at 12.6 uM after 48 hrs by propidium iodide staining-based flow cytometry
[12] = system: NCI-H460; experiment: Cell cycle arrest in human NCI-H460 cells assessed as increase in cell accumulation in G1 phase at 4.1 uM after 48 hrs by propidium iodide staining-based flow cytometry
[13] = system: NCI-H460; experiment: Cell cycle arrest in human NCI-H460 cells assessed as decrease in cell accumulation in S phase at 4.1 uM after 48 hrs by propidium iodide staining-based flow cytometry
[14] = system: NCI-H460; experiment: Cell cycle arrest in human NCI-H460 cells assessed as decrease in cell accumulation in G2/M phase at 4.1 uM after 48 hrs by propidium iodide staining-based flow cytometry
[15] = system: NCI-H460; experiment: Induction of apoptosis in human NCI-H460 cells assessed as apoptotic cells at 4.1 uM after 48 hrs using annexin-V FITC/PI staining by flow cytometry (reference value: 8.4 to 11.2%)
[16] = system: NCI-H460; experiment: Cell cycle arrest in human NCI-H460 cells assessed as decrease in cell accumulation in S phase at 3.9 uM after 48 hrs by propidium iodide staining-based flow cytometry
[17] = system: NCI-H460; experiment: Induction of apoptosis in human NCI-H460 cells assessed as apoptotic cells at 3.9 uM after 48 hrs using annexin-V FITC/PI staining by flow cytometry (reference value: 8.4 to 11.2%)
[18] = system: NCI-H460; experiment: Cell cycle arrest in human NCI-H460 cells assessed as increase in cell accumulation in G1 phase at 3.9 uM after 48 hrs by propidium iodide staining-based flow cytometry
[19] = system: NCI-H460; experiment: Cell cycle arrest in human NCI-H460 cells assessed as decrease in cell accumulation in G2/M phase at 3.9 uM after 48 hrs by propidium iodide staining-based flow cytometry
[20] = system: NCI-H460; experiment: Cell cycle arrest in human NCI-H460 cells assessed as decrease in cell accumulation in S phase at 6.8 uM after 48 hrs by propidium iodide staining-based flow cytometry
[21] = system: NCI-H460; experiment: Cell cycle arrest in human NCI-H460 cells assessed as increase in cell accumulation in G1 phase at 6.8 uM after 48 hrs by propidium iodide staining-based flow cytometry
[22] = system: NCI-H460; experiment: Induction of apoptosis in human NCI-H460 cells assessed as apoptotic cells at 6.8 uM after 48 hrs using annexin-V FITC/PI staining by flow cytometry (reference value: 8.4 to 11.2%)
[23] = system: NCI-H460; experiment: Cell cycle arrest in human NCI-H460 cells assessed as decrease in cell accumulation in G2/M phase at 6.8 uM after 48 hrs by propidium iodide staining-based flow cytometry
[24] = system: NCI-H460; experiment: Induction of apoptosis in human NCI-H460 cells assessed as apoptotic cells at 4.9 uM after 48 hrs using annexin-V FITC/PI staining by flow cytometry (reference value: 8.4 to 11.2%)
[25] = system: NCI-H460; experiment: Cell cycle arrest in human NCI-H460 cells assessed as decrease in cell accumulation in S phase at 4.9 uM after 48 hrs by propidium iodide staining-based flow cytometry
[26] = system: NCI-H460; experiment: Cell cycle arrest in human NCI-H460 cells assessed as decrease in cell accumulation in G2/M phase at 4.9 uM after 48 hrs by propidium iodide staining-based flow cytometry
[27] = system: NCI-H460; experiment: Cell cycle arrest in human NCI-H460 cells assessed as increase in cell accumulation in G1 phase at 4.9 uM after 48 hrs by propidium iodide staining-based flow cytometry

GI50 [1] [µM]	GI50 [3] [µM]	Structure (SMILES)	GI50 [2] [µM]	other results
32.8	26.7	O=c1cc(-c2ccccc2)oc2cc(O)c(O)c(O)c12 [BAICALEIN]	7.7	
17.4	15.4	O=c1c(O)c(-c2ccccc2)oc2cc(O)ccc12 [3,7-DIHYDROXYFLAVONE]	23	
3.7	2.7	CC1(C)CCc2c(ccc3c(=O)c(O)c(-c4ccccc4)oc23)O1	2.3	Activity [4]: 13.1%; Activity [5]: Active; Activity [6]: Active; Activity [7]: Active
14	12.6	CC(C)=CCOc1ccc2c(=O)c(O)c(-c3ccccc3)oc2c1	30.3	Activity [8]: Active; Activity [9]: 11.9%; Activity [10]: Active; Activity [11]: Active
21	17.7	CC1(C)CCc2c(c(O)c(O)c3c(=O)cc(-c4ccccc4)oc23)O1	27.4	
43.7	40.6	CC1Oc2c(O)c(O)c3c(=O)cc(-c4ccccc4)oc3c2C1(C)C (configuration not stated)	47.7	
4.5	3.9	CC1Oc2ccc3c(=O)c(O)c(-c4ccccc4)oc3c2C1(C)C (configuration not stated)	7.6	Activity [16]: Active; Activity [17]: 9.5%; Activity [18]: Active; Activity [19]: Active
6.4	4.9	CC(C)=CCC/C(C)=C/COc1ccc2c(=O)c(O)c(-c3ccccc3)oc2c1	7.2	Activity [24]: 12%; Activity [25]: Active; Activity [26]: Active; Activity [27]: Active

The remaining lines, values behind:

Structure (SMILES)	GI50 [1] [µM]	GI50 [3] [µM]	GI50 [2] [µM]	other results
CC(C)=CCOc1ccc2c(=O)c(OCC=C(C)C)c(-c3ccccc3)oc2c1	63.3	51.9	59	
CC(C)=CCC/C(C)=C/COc1ccc2c(=O)c(OC/C=C(\C)CCC=C(C)C)c(-c3ccccc3)oc2c1	66.5	55	58.5	
CC(C)=CCOc1cc2oc(-c3ccccc3)cc(=O)c2c(O)c1OCC=C(C)C	> 150	> 150	> 150	
CC(C)=CCC/C(C)=C/COc1c(OC/C=C(\C)CCC=C(C)C)c(O)c2c(=O)cc(-c3ccccc3)oc2c1C/C=C(\C)CCC=C(C)C	> 150	> 150	> 150	
CC(C)=CCOc1c(OCC=C(C)C)c(O)c2c(=O)cc(-c3ccccc3)oc2c1CC=C(C)C	> 150	> 150	> 150	
CC(C)=CCC/C(C)=C/COc1cc2oc(-c3ccccc3)cc(=O)c2c(O)c1OC/C=C(\C)CCC=C(C)C	> 150	> 150	> 150	
CC(C)=CCC/C(C)=C/COc1cc2oc(-c3ccccc3)cc(=O)c2c(O)c1O	4.4	4.1	5.3	Activity [12]: >10%; Activity [13]: Active; Activity [14]: Active; Activity [15]: 18.8%
CC(C)=CCOc1cc2oc(-c3ccccc3)cc(=O)c2c(O)c1O	9.1	6.8	9.2	Activity [20]: Active; Activity [21]: >10%; Activity [22]: 9.1%; Activity [23]: Active
